Experimental findings from ChEMBL document CHEMBL4334488 (J Med Chem, 2019) are described below.

Data set [1] has as its target Histamine H1 receptor (Homo sapiens, UniProt P35367). The data set is described as follows: Displacement of 5 nM [3H-pyrilamine from human H1R expressed in Sf9 cell membranes co-expressing RGS4 by competition binding assay. A digest of the protocol:
(§1)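 Competition binding on Sf9 membranes in 100 μL with 0.2% BSA. Membrane protein: 5−25 μg (H4R), 24−35 μg (H3R), 15 μg (H2R), 23 μg (H1R). Normalized total binding was plotted against log competitor. Two to four independent experiments, each in triplicate.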

Data set [2] in a line: Chemical stability in PBS buffer at pH 7.4 at 200 uM at 23 degC measured over 24 hrs by RP-HPLC analysis. The data set is classed as physicochemical. The following applies: pH 7.4, 24 h. A digest of the protocol: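 Compounds diluted to 200 μM in PBS pH 7.4 from a 10 mM DMSO stock, incubated at 23 °C for 24 h, and analysed by RP-HPLC with detection at 220 nm.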
For data set [3], the target named is T1, Histamine H3 receptor (Homo sapiens, UniProt Q9Y5N1). The data set is described as follows: Displacement of 2 nM [3H]UR-PI294 from human H3R expressed in Sf9 cell membranes co-expressing Gia2 and beta1gamma2 by competition binding assay. Summed up:
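Competition binding on Sf9 membranes in 100 μL with 0.2% BSA. Membrane protein: 5−25 μg (H4R), 24−35 μg (H3R), 15 μg (H2R), 23 μg (H1R). […] Normalized total binding was plotted against log competitor. Two to four independent experiments, each in triplicate.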

Data set [4] has as its target T2, Histamine H4 receptor (Homo sapiens, UniProt Q9H3N8). Nature of the data set: Displacement of 40 nM [3H]-histamine from human H4R expressed in Sf9 cell membranes co-expressing Gia2 and beta1gamma2 by competition binding assay. A digest of the protocol:
as §1

For data set [5], the target named is T1, Histamine H3 receptor. The data set is described as follows: Displacement of 3 nM [3H]Nalpha-methylhistamine from human H3R expressed in Sf9 cell membranes co-expressing Gia2 and beta1gamma2 by competition binding assay. Summed up: as §1
In data set [6] the target is T2, Histamine H4 receptor. Nature of the data set: Binding affinity to human H4R.
In data set [7] the target is T3, Histamine H4 receptor (Mus musculus, UniProt Q91ZY2).
T3 sequence (Q91ZY2 whole entry): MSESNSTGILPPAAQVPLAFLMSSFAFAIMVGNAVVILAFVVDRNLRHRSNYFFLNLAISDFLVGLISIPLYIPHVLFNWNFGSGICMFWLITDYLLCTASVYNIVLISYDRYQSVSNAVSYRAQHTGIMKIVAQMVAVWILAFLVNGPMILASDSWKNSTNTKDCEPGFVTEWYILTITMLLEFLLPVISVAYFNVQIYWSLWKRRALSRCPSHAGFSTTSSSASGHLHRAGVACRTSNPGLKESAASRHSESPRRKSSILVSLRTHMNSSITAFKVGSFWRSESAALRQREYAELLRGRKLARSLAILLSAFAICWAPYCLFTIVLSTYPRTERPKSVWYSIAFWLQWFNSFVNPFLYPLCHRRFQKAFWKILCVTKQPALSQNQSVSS
Nature of the data set: Agonist activity at mouse H4R by [35S]-GTPgammaS-binding assay. The data set is classed as functional. For orientation: GTPγS resists hydrolysis and so accumulates on activated G proteins.

In data set [8] the target is T2, Histamine H4 receptor. The data set is described as follows: Agonist activity at human H4R by [35S]-GTPgammaS-binding assay. The data set is classed as functional.
Data set [9] concerns the target T4, Histamine H4 receptor (Mus musculus) (UniProt Q91ZY2).
T4 sequence (whole entry): T3 sequence (Q91ZY2 whole entry)

Data set [10] deals with Histamine H4 receptor (Rattus norvegicus) (UniProt Q91ZY1).
Sequence of Histamine H4 receptor (Rattus norvegicus) (Q91ZY1 whole entry): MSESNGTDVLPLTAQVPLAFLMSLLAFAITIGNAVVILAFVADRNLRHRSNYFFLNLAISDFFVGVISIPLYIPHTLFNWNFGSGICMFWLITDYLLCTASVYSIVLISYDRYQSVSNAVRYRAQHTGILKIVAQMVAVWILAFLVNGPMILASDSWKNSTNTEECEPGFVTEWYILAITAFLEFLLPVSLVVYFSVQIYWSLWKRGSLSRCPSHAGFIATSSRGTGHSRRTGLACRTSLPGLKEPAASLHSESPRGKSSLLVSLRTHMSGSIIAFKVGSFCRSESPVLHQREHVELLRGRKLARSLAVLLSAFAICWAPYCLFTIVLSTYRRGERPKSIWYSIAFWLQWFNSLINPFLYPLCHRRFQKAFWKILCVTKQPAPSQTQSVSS
Data set [11] addresses T2, Histamine H4 receptor.
The species named for data set [12] is Homo sapiens. Nature of the data set: Selectivity index, ratio of Ki for [3H]UR-DE257 from human H2R expressed in Sf9 cell membranes co-expressing GsalphaS by competition binding assay to Ki for displacement of 40 nM [3H]-histamine from human H4R expressed in Sf9 cell membranes co-expressing Gia2 and beta1gamma2 by competition binding assay.
The target in data set [13] is Histamine H2 receptor (Homo sapiens, UniProt P25021). Nature of the data set: Displacement of 20 nM [3H]UR-DE257 from human H2R expressed in Sf9 cell membranes co-expressing GsalphaS by competition binding assay. Summed up: as §1
Sequence of Histamine H2 receptor (P25021 whole entry): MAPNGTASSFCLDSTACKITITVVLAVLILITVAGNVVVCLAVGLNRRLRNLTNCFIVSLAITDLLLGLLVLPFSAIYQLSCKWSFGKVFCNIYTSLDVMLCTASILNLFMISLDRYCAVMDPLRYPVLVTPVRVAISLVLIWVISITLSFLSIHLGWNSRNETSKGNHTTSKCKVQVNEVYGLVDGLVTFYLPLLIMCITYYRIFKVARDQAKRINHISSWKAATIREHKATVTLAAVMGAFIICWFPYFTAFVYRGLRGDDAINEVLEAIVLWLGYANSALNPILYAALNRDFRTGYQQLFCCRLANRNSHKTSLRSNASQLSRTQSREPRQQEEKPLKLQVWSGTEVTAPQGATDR
For data set [14], the species on record is Homo sapiens. Nature of the data set: Selectivity index, ratio of Ki for displacement of 2 nM [3H]UR-PI294 from human H3R expressed in Sf9 cell membranes co-expressing Gia2 and beta1gamma2 by competition binding assay to Ki for displacement of 40 nM [3H]-histamine from human H4R expressed in Sf9 cell membranes co-expressing Gia2 and beta1gamma2 by competition binding assay.

Data set [15] is described as follows: Chemical stability in EtOH/H2O (70:30) at -20 degC measured over 11 months. The following applies: 8035.5 h. The data set is classed as physicochemical. Summed up: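 Radioligand stored in EtOH/H2O 70:30 at −20 °C. Radiochemical purity was checked by HPLC with UV and radiometric detection after spiking with the unlabeled compound, 4 days after synthesis and again after 11 months.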

Where only a bound is given, the exact number is not on record here.

Sequence of Histamine H1 receptor (P35367 whole entry, looked up): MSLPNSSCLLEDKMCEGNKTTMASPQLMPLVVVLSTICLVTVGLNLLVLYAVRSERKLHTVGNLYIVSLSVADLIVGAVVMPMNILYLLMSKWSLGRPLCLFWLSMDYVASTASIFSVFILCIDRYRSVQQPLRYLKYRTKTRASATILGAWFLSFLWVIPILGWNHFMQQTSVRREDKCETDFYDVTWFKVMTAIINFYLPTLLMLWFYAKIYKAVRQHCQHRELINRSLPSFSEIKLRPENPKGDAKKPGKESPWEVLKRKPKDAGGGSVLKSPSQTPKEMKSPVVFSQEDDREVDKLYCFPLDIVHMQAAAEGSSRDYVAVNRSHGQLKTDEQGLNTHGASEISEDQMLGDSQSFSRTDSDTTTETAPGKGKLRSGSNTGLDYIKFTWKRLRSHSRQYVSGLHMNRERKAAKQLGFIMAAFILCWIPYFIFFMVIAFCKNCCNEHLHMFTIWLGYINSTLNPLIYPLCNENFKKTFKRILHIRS
T2 sequence (Q9H3N8 whole entry): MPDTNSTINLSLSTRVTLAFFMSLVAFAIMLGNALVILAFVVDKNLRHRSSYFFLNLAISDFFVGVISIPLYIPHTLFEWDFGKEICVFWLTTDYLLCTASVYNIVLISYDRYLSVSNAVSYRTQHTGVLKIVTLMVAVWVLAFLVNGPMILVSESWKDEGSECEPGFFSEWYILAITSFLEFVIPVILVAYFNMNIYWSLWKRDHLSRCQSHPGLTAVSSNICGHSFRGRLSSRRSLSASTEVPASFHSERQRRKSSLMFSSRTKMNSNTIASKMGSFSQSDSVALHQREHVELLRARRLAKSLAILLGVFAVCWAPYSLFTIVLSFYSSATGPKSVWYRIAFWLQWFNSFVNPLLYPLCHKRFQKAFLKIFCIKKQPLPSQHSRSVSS
T1 sequence (Q9Y5N1 whole entry): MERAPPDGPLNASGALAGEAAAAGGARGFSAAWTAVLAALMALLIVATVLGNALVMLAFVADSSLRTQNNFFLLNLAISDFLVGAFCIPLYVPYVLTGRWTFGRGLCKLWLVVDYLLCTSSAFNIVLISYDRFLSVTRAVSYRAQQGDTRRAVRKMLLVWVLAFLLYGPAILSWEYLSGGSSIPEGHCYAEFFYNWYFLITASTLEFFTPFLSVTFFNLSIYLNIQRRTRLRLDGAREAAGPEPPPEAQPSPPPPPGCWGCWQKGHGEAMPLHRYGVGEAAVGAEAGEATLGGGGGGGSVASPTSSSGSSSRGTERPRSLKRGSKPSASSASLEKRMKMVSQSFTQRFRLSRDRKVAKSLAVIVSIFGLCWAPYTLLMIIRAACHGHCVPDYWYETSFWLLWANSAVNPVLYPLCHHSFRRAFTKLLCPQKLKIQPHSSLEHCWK

Consider `CN(C)[C@@H]1CCN(c2ccnc(NCC(C)(C)C)n2)C1.O=C(O)C(F)(F)F.O=C(O)C(F)(F)F`, for which the Ki (as a rule, the dissociation constant of the complex between target and ligand, obtained from inhibition or displacement) in [1] is over 10 µM. For the same molecule, the Stability entry in [2] is listed as “Stable”.
As for `CC(C)(C)CNc1nccc(NCCc2c[nH]cn2)n1`, the Ki is 0.00955 µM in data set [3] and 0.204 µM in [4].
For the molecule `CN1CCN(c2ccnc(NCC(C)(C)C)n2)CC1`, the affinity in [5], expressed as Ki, was 5.5 µM.
Take `NC(=NCCc1ccc(I)cc1)SCCCc1cnc[nH]1` [IODOPHENPROPIT]: the Ki in [6] was 0.0126 µM.
Regarding `CC(C)(C)CNc1nccc(NC2CCNC2)n1` (stereo not given), the Ki was 0.204 µM in [5], 0.204 µM in [3] and over 10 µM in data set [1].
`CC(C)(C)CNc1nccc(N2CCNCC2)n1` gave a Ki in data set [5] of over 10 µM.
As for `NC(=NCc1ccc(Cl)cc1)SCCCc1cnc[nH]1` [CLOBENPROPIT], the EC50 (in general, the concentration needed to bring the measured effect to its halfway point) in data set [7] is 0.851 µM; in data set [8], 0.0224 µM.
Consider `CC(C)(C)CNc1nccc(N2CCCN(C(=N)N)CC2)n1`, for which, in data set [5], the Ki was over 10 µM.
For the molecule `CN1CCCN(c2ccnc(NCC(C)(C)C)n2)CC1.O=C(O)C(F)(F)F.O=C(O)C(F)(F)F`, the results for the Ki in data set [5] and in data set [1] were 2.4 µM and over 10 µM, respectively. In addition, the Stability result in [2] is on record as “Stable”.
With `CC(C)(C)CNc1nccc(N2CC[C@@H](NC(=N)N)C2)n1.O=C(O)C(F)(F)F.O=C(O)C(F)(F)F`, the Ki in data set [5] is 1.12 µM; in [1], over 10 µM. Further, the Stability result in data set [2] was “Stable”.
Turning to `CC(C)(C)CNc1nccc(N2CCN(C(=N)N)CC2)n1`, the Ki was 6.03 µM in data set [5] and over 1 µM in data set [1].
Consider `Cc1[nH]cnc1CSCCNc1ccnc(NCC(C)(C)C)n1`, for which the Ki in data set [5] is over 10 µM; in data set [1], over 1 µM.
`CC(C)(C)CNc1nccc(N2CCc3nc[nH]c3C2)n1.O=C(O)C(F)(F)F.O=C(O)C(F)(F)F`: the Ki in [5] was 0.00331 µM. Besides, the Stability result in data set [2] was “Stable”.
Molecule `CC(C)(C)CNc1nccc(N2CCN(CCN)CC2)n1` had a Ki in [5] of over 10 µM.
Turning to `CC(C)(C)CNc1nccc(N2CCCNCC2)n1`, the Ki in data set [3] was 0.537 µM.
For `CC(C)(C)CNc1nccc(NCCCN)n1`, the Ki in [5] was 5.62 µM; in data set [3] it was 5.62 µM; in data set [1], over 10 µM.
As to `S=C(NC1CCCCC1)N1CCC(c2cnc[nH]2)CC1`, the values for the pKb in [9], in [10] and in data set [11] were 7.12, 6.44 and 6.83, respectively.
Take `CC(C)(C)CNc1nccc(N2CC[C@@H](N)C2)n1`: in [5], the affinity, expressed as Ki, was 0.0138 µM.
Consider `CC(C)(C)CNc1nccc(NCCN)n1`, for which the Ki in data set [5] is 0.692 µM; in data set [1], over 1 µM.
As to `CC(C)(C)CNc1nccc(NC2CCNCC2)n1`, the Ratio Ki is over 4.7 in data set [12] and 1.6 in data set [14]. The Ki was over 10 µM in data set [13]; 3.47 µM in [5]; 3.47 µM in [3]; 1.91 µM in [4]; over 10 µM in [1].
As to `CN[C@@H]1CCN(c2ccnc(NCC(C)(C)C)n2)C1`, the Ki in data set [5] and in data set [3] was 0.0275 µM each time.
On to `N=C(NCc1ccc(Cl)cc1)SCCCc1c[nH]cn1`, for which the negative logarithm of the Kb (pKb) (as a rule, −log10 of the Kb, conventionally taken in molar units) in data set [10] is 6.28.
In data set [3], `CC(C)(C)CNc1nccc(NCCCc2c[nH]cn2)n1` had a Ki of 0.00933 µM.
In the case of `O=C(O)C(F)(F)F.O=C(O)C(F)(F)F.[3H]C([3H])([3H])N(C)[C@@H]1CCN(c2ccnc(NCC(C)(C)C)n2)C1`, the Stability entry in data set [15] is given as “Stable”.
In the case of `CCC(=O)N[C@@H]1CCN(c2ccnc(NCC(C)(C)C)n2)C1`, the Ki in data set [5] and in data set [3] was 3.02 µM each time.
